Published values collected from several papers.
EIF2AK4 S808G C-terminal kinase domain: eIF-2-alpha kinase GCN2, C-terminal kinase domain (EIF2AK4, Homo sapiens, UniProt Q9P2K8, S808G)
EIF2AK4 S808G: eIF-2-alpha kinase GCN2 (EIF2AK4, Homo sapiens, UniProt Q9P2K8, S808G)

O=C(c1ccc(Nc2nccc(-c3cc4ccccc4s3)n2)cc1)N1CCC(N2CCCC2)CC1 — remaining binding (EIF2AK4 S808G C-terminal kinase domain; binding, competition with immobilised ligand; 1 µM): 5.2%
C[C@@H]1CCN(c2nccc(-c3cnn4ncccc34)n2)C1 — remaining binding (EIF2AK4 S808G; binding; 1 µM): 78%
CN1CCN(c2ccc(Nc3nccc(-c4ccccc4)n3)cc2C(F)(F)F)CC1 — remaining binding (EIF2AK4 S808G; binding; 10 µM): 0.2%
CCCOc1ccc([C@@H]2[C@@H](C(=O)O)[C@H](c3ccc4c(c3)OCO4)CN2CC(=O)Nc2c(CC)cccc2CC)cc1 — remaining binding (EIF2AK4 S808G C-terminal kinase domain; cell-free assay, competition with immobilised ligand; 1 µM): 100%
O=C(c1ccc(Nc2ncc(Cl)c(-c3cc4ccccc4s3)n2)cc1)N1CCC(N2CCCC2)CC1 — remaining binding (EIF2AK4 S808G C-terminal kinase domain; binding, competition with immobilised ligand; 1 µM): 0%
FC(F)(F)Oc1cccc(-c2cnc3ccc(-c4ccncc4)nn23)c1 — remaining binding (EIF2AK4 S808G; binding, competition with immobilised ligand; 5 µM): 35%
C[C@H](NC(=O)c1cnc2n1[C@](C)(Cc1ccc(C#N)cc1)C(=O)N2c1cc(Cl)c(F)c(Cl)c1)C(=O)NC1(c2ccccn2)CC1 — remaining binding (EIF2AK4 S808G C-terminal kinase domain; cell-free assay, competition with immobilised ligand; 1 µM): 100%
O=C(Nc1c[nH]nc1C(=O)NC1CCNCC1)c1cc(F)cc(F)c1 — remaining binding (EIF2AK4 S808G C-terminal kinase domain; binding, competition with immobilised ligand; 1 µM): 100%
O=S(=O)(NC1CCC(c2cc(F)ccc2F)(S(=O)(=O)c2ccc(Cl)cc2)CC1)C(F)(F)F (centres unmarked) — remaining binding (EIF2AK4 S808G C-terminal kinase domain; cell-free assay, competition with immobilised ligand; 1 µM): 100%
COc1cnc(Nc2cccc(S(N)(=O)=O)c2)nc1N1CCN(c2ccccc2)C(=O)C1 — remaining binding (EIF2AK4 S808G C-terminal kinase domain; binding, competition with immobilised ligand; 1 µM): 90%
c1cncc(-c2cccc(Nc3nccc(NC4CCCCC4)n3)c2)c1 — remaining binding (EIF2AK4 S808G C-terminal kinase domain; binding, competition with immobilised ligand; 10 µM): 100%
COc1ccnn2ncc(-c3ccnc(N(C)C)n3)c12 — remaining binding (EIF2AK4 S808G; binding; 1 µM): 93%
O=C(NCc1ncc(C(F)(F)F)cc1Cl)c1ccc2c(c1)C1(CCS(=O)(=O)CC1)[C@@H](C1CC1)N2S(=O)(=O)c1ccc(F)cc1 — remaining binding (EIF2AK4 S808G C-terminal kinase domain; cell-free assay, competition with immobilised ligand; 1 µM): 100%
CN(C)c1ncc(F)c(-c2cnn3ncccc23)n1 — remaining binding (EIF2AK4 S808G; binding; 1 µM): 100%
CCCCN(CCCC)C(=O)CN1C[C@@H](c2cc(OC)c3c(c2)OCO3)[C@H](C(=O)O)[C@H]1CC(C)(C)CCC — remaining binding (EIF2AK4 S808G C-terminal kinase domain; cell-free assay, competition with immobilised ligand; 1 µM): 100%
CN(c1nccc(-c2cnn3ncccc23)n1)C1CC1 — remaining binding (EIF2AK4 S808G; binding; 1 µM): 69%
Nc1ncc2c(n1)-c1c([nH]c3ccc(C#CC4CC4)cc13)CCCC2 — remaining binding (EIF2AK4 S808G C-terminal kinase domain; binding, competition with immobilised ligand; 1 µM): 89%
CN(CCCC(F)(F)F)c1nccc(-c2cnn3ncccc23)n1 — remaining binding (EIF2AK4 S808G; binding; 1 µM): 99%
C=CC(=O)N1CCC(C(=O)NCC(=O)N2CCN(c3nc(-c4cnc(N)nc4C(F)F)nc(N4CCOCC4)n3)CC2)CC1 — remaining binding (EIF2AK4 S808G C-terminal kinase domain; binding, competition with immobilised ligand; 1 µM): 100%
c1cnn2ncc(-c3ccnc(N4CCC45COC5)n3)c2c1 — remaining binding (EIF2AK4 S808G; binding; 1 µM): 100%
Cn1nc(C(F)(F)F)cc1-c1cnc(N2CCc3cc(S(=O)(=O)Nc4c(F)cc(Cl)cc4F)cc(N4CCCC4=O)c32)nc1 — remaining binding (EIF2AK4 S808G C-terminal kinase domain; cell-free assay, competition with immobilised ligand; 1 µM): 100%
N[C@@H]1CCN(c2nccc(-c3cnn4ncccc34)n2)C1 — remaining binding (EIF2AK4 S808G; binding; 1 µM): 100%
Cc1cnc(Nc2ccc(C(=O)N3CCC(N4CCCC4)CC3)cc2)nc1-c1cc2ccccc2s1 — remaining binding (EIF2AK4 S808G C-terminal kinase domain; binding, competition with immobilised ligand; 1 µM): 0%
